Assay results from different studies.
Compare with care: the assays were run in different laboratories.
Read-out: metabolic stability
Species: human

`O=c1c2cc(Cl)c(CO)cc2[nH]c(=S)n1Cc1cncnc1` has a half-life of 71.8 min (liver microsomes; 1 µM, pH 7.4).
`Cc1ncc2n1-c1ccc(Cl)cc1C(c1ccccc1F)=NC2` gave a half-life of 92.6 min (hepatocytes).
The half-life of `C#Cc1nc(C(=O)N2CCC(NC(=O)c3cnc(-c4ccccc4)s3)(c3nc4ccccc4n3C)CC2)cs1` is reported as ~20 min (liver microsomes).
For `Cc1[nH]c(C)c(S(=O)(=O)Nc2ccc(S(=O)(=O)F)c(Cl)c2)c1C(=O)N1CCC(F)(F)C1`, the half-life was 22 min (liver microsomes).
The half-life of `CC(=O)c1c(C)c2cnc(Nc3ccc(C4CCN(CCS(C)(=O)=O)CC4)cn3)nc2n(C2CCCC2)c1=O` is reported as 85.6 min (liver S9).
`CC(c1cncnc1)n1c(=S)[nH]c2ccc(Cl)cc2c1=O` (stereo not shown) has a half-life of > 186 min (liver microsomes; 1 µM, pH 7.4).
`O=c1[nH]c2ccccc2n1C1CCN(CCCC(c2ccc(F)cc2)c2ccc(F)cc2)CC1` gave a half-life of 201 min (liver microsomes; 100 ng/mL).
The half-life of `CC(C)CC(=O)OC[C@H]1O[C@@](C#N)(c2ccc3c(N)ncnn23)[C@H](O)[C@@H]1O` is reported as < 4.36 min (hepatocytes).
With `Cc1[nH]c(C)c(S(=O)(=O)Nc2ccc(S(F)(F)(F)(F)F)cc2)c1C(=O)N1CCC(F)(F)C1` the half-life was 26.3 min (liver microsomes).
The half-life of `C[C@]12CC[C@H]3[C@@H](CCC4=CC(=O)CC[C@@]43C)[C@@H]1CC[C@@H]2O` is reported as 21.7 min (liver microsomes).
